Laboratory results from ChEMBL document CHEMBL5303300, “EUbOPEN Chemogenomics Library - Multiplex” (2023).
Where “and” joins values, the source holds several entries; their conditions need not be identical. Identical values can stand only once.

Test system: HEK-293T
Experiment: Multiplex assay against HEK293T
Type: toxicity, cell-based
Settings: human, number of replicates 2
Outline: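 Hoechst33342, BioTracker Green Microtubule Cytoskeleton Dye, MitoTracker Red and Annexin V Alexa Fluor 680 were added to live cells at seeding, and imaging on a CQ1 microscope at 37°C and 5% CO2 followed compound addition. Gating by CellPathfinder machine learning separated cells into Hoechst high-intensity objects or normal cells, then normal cells into healthy, pyknosed or fragmented nuclei, then pyknosed cells into mitotic or apoptotic. Per cents of healthy-nucleus cells are reported for the tubulin, mitochondrial-mass and membrane-permeability phenotypes.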

[1] = 12 h, 1 µM, compound concentration 1 uM
[2] = 12 h, 10 µM, compound concentration 10 uM
[3] = 24 h, 1 µM, compound concentration 1 uM
[4] = 24 h, 10 µM, compound concentration 10 uM
[5] = 48 h, 1 µM, compound concentration 1 uM
[6] = 48 h, 10 µM, compound concentration 10 uM

CN[C@@H]1CC[C@@H](c2ccc(Cl)c(Cl)c2)c2ccccc21.Cl
Population Apoptotic (%) [1]: 46% and 42%
Population Fragmented Nuclei (%) [1]: 2% and 3%
Population Healthy Nuclei (%) [1]: 84%
Population Hoechst High Intensity Objects (%) [1]: 8% and 7%
Population Membrane Permeable-Phenotype (%) [1]: 3%
Population Mitochondria Different-Phenotype (%) [1]: 21% and 16%
Population Mitotic Cells (%) [1]: 53% and 57%
Population Normal (%) [1]: 91% and 92%
Population Pyknosed Nuclei (%) [1]: 12% and 11%
Population Tubulin-Different-Phenotype (%) [1]: 68% and 66%
Population Apoptotic (%) [2]: 57% and 46%
Population Fragmented Nuclei (%) [2]: 3% and 1%
Population Healthy Nuclei (%) [2]: 81% and 80%
Population Hoechst High Intensity Objects (%) [2]: 6%
Population Membrane Permeable-Phenotype (%) [2]: 1% and 3%
Population Mitochondria Different-Phenotype (%) [2]: 48% and 54%
Population Mitotic Cells (%) [2]: 42% and 53%
Population Normal (%) [2]: 93%
Population Pyknosed Nuclei (%) [2]: 15% and 17%
Population Tubulin-Different-Phenotype (%) [2]: 96%
Population Apoptotic (%) [3]: 41% and 38%
Population Fragmented Nuclei (%) [3]: 3% and 4%
Population Healthy Nuclei (%) [3]: 88%
Population Hoechst High Intensity Objects (%) [3]: 8%
Population Membrane Permeable-Phenotype (%) [3]: 3% and 2%
Population Mitochondria Different-Phenotype (%) [3]: 10%
Population Mitotic Cells (%) [3]: 58% and 61%
Population Normal (%) [3]: 91%
Population Pyknosed Nuclei (%) [3]: 8% and 7%
Population Tubulin-Different-Phenotype (%) [3]: 42% and 45%
Population Apoptotic (%) [4]: 66% and 59%
Population Fragmented Nuclei (%) [4]: 4% and 2%
Population Healthy Nuclei (%) [4]: 78% and 81%
Population Hoechst High Intensity Objects (%) [4]: 7% and 11%
Population Membrane Permeable-Phenotype (%) [4]: 2%
Population Mitochondria Different-Phenotype (%) [4]: 63% and 59%
Population Mitotic Cells (%) [4]: 33% and 40%
Population Normal (%) [4]: 92% and 88%
Population Pyknosed Nuclei (%) [4]: 16% and 15%
Population Tubulin-Different-Phenotype (%) [4]: 94%
Population Apoptotic (%) [5]: 14% and 15%
Population Fragmented Nuclei (%) [5]: 11% and 10%
Population Healthy Nuclei (%) [5]: 84% and 86%
Population Hoechst High Intensity Objects (%) [5]: 10% and 9%
Population Membrane Permeable-Phenotype (%) [5]: 4%
Population Mitochondria Different-Phenotype (%) [5]: 1%
Population Mitotic Cells (%) [5]: 85% and 84%
Population Normal (%) [5]: 89% and 90%
Population Pyknosed Nuclei (%) [5]: 3%
Population Tubulin-Different-Phenotype (%) [5]: 18% and 23%
Population Apoptotic (%) [6]: 58% and 75%
Population Fragmented Nuclei (%) [6]: 5%
Population Healthy Nuclei (%) [6]: 84% and 83%
Population Hoechst High Intensity Objects (%) [6]: 8% and 13%
Population Membrane Permeable-Phenotype (%) [6]: 2% and 3%
Population Mitochondria Different-Phenotype (%) [6]: 29% and 34%
Population Mitotic Cells (%) [6]: 41% and 24%
Population Normal (%) [6]: 91% and 86%
Population Pyknosed Nuclei (%) [6]: 9% and 11%
Population Tubulin-Different-Phenotype (%) [6]: 76% and 87%

CC1(C)C(=O)N([C@H]2CCc3c(O)cccc32)c2nc(Nc3cccc(CN4CCCC4)c3)ncc21
Population Apoptotic (%) [1]: 51% and 69%
Population Fragmented Nuclei (%) [1]: 1% and 2%
Population Healthy Nuclei (%) [1]: 83% and 87%
Population Hoechst High Intensity Objects (%) [1]: 19% and 21%
Population Membrane Permeable-Phenotype (%) [1]: 1%
Population Mitochondria Different-Phenotype (%) [1]: 70% and 76%
Population Mitotic Cells (%) [1]: 48% and 30%
Population Normal (%) [1]: 80% and 78%
Population Pyknosed Nuclei (%) [1]: 14% and 10%
Population Tubulin-Different-Phenotype (%) [1]: 89% and 94%
Total Cell Count [1]: 252 and 277
Population Apoptotic (%) [2]: 80% and 74%
Population Fragmented Nuclei (%) [2]: 1% and 2%
Population Healthy Nuclei (%) [2]: 80% and 77%
Population Hoechst High Intensity Objects (%) [2]: 18% and 19%
Population Membrane Permeable-Phenotype (%) [2]: 2% and 0%
Population Mitochondria Different-Phenotype (%) [2]: 93% and 97%
Population Mitotic Cells (%) [2]: 19% and 25%
Population Normal (%) [2]: 81% and 80%
Population Pyknosed Nuclei (%) [2]: 17% and 20%
Population Tubulin-Different-Phenotype (%) [2]: 96% and 97%
Total Cell Count [2]: 216 and 218
Population Apoptotic (%) [3]: 88% and 33%
Population Fragmented Nuclei (%) [3]: 4% and 3%
Population Healthy Nuclei (%) [3]: 88% and 86%
Population Hoechst High Intensity Objects (%) [3]: 17% and 25%
Population Membrane Permeable-Phenotype (%) [3]: 2% and 3%
Population Mitochondria Different-Phenotype (%) [3]: 60% and 63%
Population Normal (%) [3]: 82% and 74%
Population Pyknosed Nuclei (%) [3]: 7% and 9%
Population Tubulin-Different-Phenotype (%) [3]: 92% and 89%
Total Cell Count [3]: 296 and 243
Population Apoptotic (%) [4]: 90% and 88%
Population Fragmented Nuclei (%) [4]: 4% and 3%
Population Healthy Nuclei (%) [4]: 77% and 75%
Population Hoechst High Intensity Objects (%) [4]: 21%
Population Membrane Permeable-Phenotype (%) [4]: 3% and 1%
Population Mitochondria Different-Phenotype (%) [4]: 94% and 96%
Population Mitotic Cells (%) [4]: 9% and 11%
Population Normal (%) [4]: 78%
Population Pyknosed Nuclei (%) [4]: 18% and 21%
Population Tubulin-Different-Phenotype (%) [4]: 96% and 94%
Total Cell Count [4]: 220 and 205
Population Apoptotic (%) [5]: 61% and 45%
Population Fragmented Nuclei (%) [5]: 7% and 6%
Population Healthy Nuclei (%) [5]: 87% and 89%
Population Hoechst High Intensity Objects (%) [5]: 20% and 17%
Population Membrane Permeable-Phenotype (%) [5]: 2% and 0%
Population Mitochondria Different-Phenotype (%) [5]: 26% and 29%
Population Mitotic Cells (%) [5]: 38% and 54%
Population Normal (%) [5]: 79% and 82%
Population Pyknosed Nuclei (%) [5]: 4%
Population Tubulin-Different-Phenotype (%) [5]: 84% and 87%
Total Cell Count [5]: 362 and 302
Population Apoptotic (%) [6]: 88% and 89%
Population Fragmented Nuclei (%) [6]: 3% and 1%
Population Healthy Nuclei (%) [6]: 71% and 74%
Population Hoechst High Intensity Objects (%) [6]: 22% and 24%
Population Membrane Permeable-Phenotype (%) [6]: 0%
Population Mitochondria Different-Phenotype (%) [6]: 94%
Population Mitotic Cells (%) [6]: 11% and 10%
Population Normal (%) [6]: 77% and 75%
Population Pyknosed Nuclei (%) [6]: 24%
Population Tubulin-Different-Phenotype (%) [6]: 98% and 97%
Total Cell Count [6]: 227 and 202

COc1cc(Br)c(S(=O)(=O)Nc2ccc(C(F)(F)F)c(O[C@@H]3CCN(C)C3)c2)cc1OC
Population Apoptotic (%) [1]: 35% and 41%
Population Fragmented Nuclei (%) [1]: 4% and 3%
Population Healthy Nuclei (%) [1]: 83% and 84%
Population Hoechst High Intensity Objects (%) [1]: 8% and 6%
Population Membrane Permeable-Phenotype (%) [1]: 3% and 4%
Population Mitochondria Different-Phenotype (%) [1]: 14% and 12%
Population Mitotic Cells (%) [1]: 64% and 58%
Population Normal (%) [1]: 91% and 93%
Population Pyknosed Nuclei (%) [1]: 11% and 12%
Population Tubulin-Different-Phenotype (%) [1]: 48% and 41%
Total Cell Count [1]: 739 and 648
Population Apoptotic (%) [2]: 60% and 67%
Population Fragmented Nuclei (%) [2]: 5% and 3%
Population Healthy Nuclei (%) [2]: 78%
Population Hoechst High Intensity Objects (%) [2]: 11% and 8%
Population Membrane Permeable-Phenotype (%) [2]: 3% and 5%
Population Mitochondria Different-Phenotype (%) [2]: 31% and 22%
Population Mitotic Cells (%) [2]: 39% and 32%
Population Normal (%) [2]: 88% and 91%
Population Pyknosed Nuclei (%) [2]: 16% and 17%
Population Tubulin-Different-Phenotype (%) [2]: 76% and 59%
Total Cell Count [2]: 481 and 500
Population Apoptotic (%) [3]: 38% and 42%
Population Fragmented Nuclei (%) [3]: 4% and 5%
Population Healthy Nuclei (%) [3]: 86%
Population Hoechst High Intensity Objects (%) [3]: 7% and 8%
Population Membrane Permeable-Phenotype (%) [3]: 2% and 3%
Population Mitochondria Different-Phenotype (%) [3]: 2% and 3%
Population Mitotic Cells (%) [3]: 61% and 57%
Population Normal (%) [3]: 92% and 91%
Population Pyknosed Nuclei (%) [3]: 8%
Population Tubulin-Different-Phenotype (%) [3]: 26% and 23%
Total Cell Count [3]: 1282 and 991
Population Apoptotic (%) [4]: 59% and 43%
Population Fragmented Nuclei (%) [4]: 9% and 6%
Population Healthy Nuclei (%) [4]: 78% and 83%
Population Hoechst High Intensity Objects (%) [4]: 9% and 8%
Population Membrane Permeable-Phenotype (%) [4]: 1% and 4%
Population Mitochondria Different-Phenotype (%) [4]: 10% and 6%
Population Mitotic Cells (%) [4]: 40% and 56%
Population Normal (%) [4]: 90% and 91%
Population Pyknosed Nuclei (%) [4]: 12% and 9%
Population Tubulin-Different-Phenotype (%) [4]: 51% and 30%
Total Cell Count [4]: 764 and 718
Population Apoptotic (%) [5]: 14% and 8%
Population Fragmented Nuclei (%) [5]: 15% and 9%
Population Healthy Nuclei (%) [5]: 82% and 87%
Population Hoechst High Intensity Objects (%) [5]: 9%
Population Membrane Permeable-Phenotype (%) [5]: 4% and 3%
Population Mitochondria Different-Phenotype (%) [5]: 0%
Population Mitotic Cells (%) [5]: 85% and 91%
Population Normal (%) [5]: 90%
Population Pyknosed Nuclei (%) [5]: 2%
Population Tubulin-Different-Phenotype (%) [5]: 13% and 11%
Total Cell Count [5]: 3360 and 2392
Population Apoptotic (%) [6]: 25% and 20%
Population Fragmented Nuclei (%) [6]: 13%
Population Healthy Nuclei (%) [6]: 82% and 84%
Population Hoechst High Intensity Objects (%) [6]: 9%
Population Membrane Permeable-Phenotype (%) [6]: 5% and 6%
Population Mitochondria Different-Phenotype (%) [6]: 0%
Population Mitotic Cells (%) [6]: 75% and 80%
Population Normal (%) [6]: 90%
Population Pyknosed Nuclei (%) [6]: 4% and 2%
Population Tubulin-Different-Phenotype (%) [6]: 24% and 13%
Total Cell Count [6]: 1611 and 1583
